# Rows were chosen to be rich in hits. Some 1.3% of all compounds tested hit in one or more screens of this group.
# RAD52 inh – RAD52 (human) annealing inhibition; P43351; recombinant RAD52 DNA annealing, FRET fluorescence; inhibition, % at 18.7 µM; 360,000 tested, 0.46% active;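 active = every replicate showing at least 50% inhibition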
# PAX8 reporter – inhibitors of PAX8 transcriptional activity in RMG-I cells. RMG-I TPO-luciferase reporter, SteadyGlo, 24 h. inhibition, % at 12.6 µM. 360,000 tested, 1.2% active. AID 652154;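 active = mean replicate inhibition at least 60% with every replicate also reaching 60%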;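 also: luciferase light reporting Pax8 driven TPO promoter activity; plate controls were median of neutral control wells for no effect and mitoxantrone controls for full effect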
# FN deposition inh – fibronectin deposition inhibition | AH1F fibroblasts, Alexa488-fibronectin deposition fluorescence, overnight | inhibition, % at 12.6 µM | 350,000 tested, 0.086% active | AID 743247;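 active = mean inhibition across replicates of 30% or more, regardless of how many single replicates reach that level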;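 also: positive control wells lacked labelled fibronectin entirely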
#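 Test system: AH1F fibroblast monolayer depositing Alexa488-labelled fibronectin into matrix. Input: 10000 cells per well. Technique: fluorescence, ex 485 nm, em 525 nm. Buffer or medium: DMEM plus 2% serum, read in PBS. Timing: 1 h cell adhesion before compound, then overnight fibronectin incubation. Compound: single dose, pinned. Read-out basis: inhibition from reduced deposited-fibronectin fluorescence.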
# RAD54 inh – inhibitors of human RAD54 branch migration; Q92698; RAD54 Holliday junction branch migration, FAM/BHQ fluorescence; inhibition, % at 10.4 µM; 360,000 tested, 0.14% active;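 active = mean normalized replicate activity at least 40 and at least half of replicates scoring 40 or more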;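 also: 0% = median of neutral control wells and 100% = median of positive control wells; inhibitors cause a drop in the FAM fluorescence signal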
# Target sequence (Q92698 whole entry, looked up): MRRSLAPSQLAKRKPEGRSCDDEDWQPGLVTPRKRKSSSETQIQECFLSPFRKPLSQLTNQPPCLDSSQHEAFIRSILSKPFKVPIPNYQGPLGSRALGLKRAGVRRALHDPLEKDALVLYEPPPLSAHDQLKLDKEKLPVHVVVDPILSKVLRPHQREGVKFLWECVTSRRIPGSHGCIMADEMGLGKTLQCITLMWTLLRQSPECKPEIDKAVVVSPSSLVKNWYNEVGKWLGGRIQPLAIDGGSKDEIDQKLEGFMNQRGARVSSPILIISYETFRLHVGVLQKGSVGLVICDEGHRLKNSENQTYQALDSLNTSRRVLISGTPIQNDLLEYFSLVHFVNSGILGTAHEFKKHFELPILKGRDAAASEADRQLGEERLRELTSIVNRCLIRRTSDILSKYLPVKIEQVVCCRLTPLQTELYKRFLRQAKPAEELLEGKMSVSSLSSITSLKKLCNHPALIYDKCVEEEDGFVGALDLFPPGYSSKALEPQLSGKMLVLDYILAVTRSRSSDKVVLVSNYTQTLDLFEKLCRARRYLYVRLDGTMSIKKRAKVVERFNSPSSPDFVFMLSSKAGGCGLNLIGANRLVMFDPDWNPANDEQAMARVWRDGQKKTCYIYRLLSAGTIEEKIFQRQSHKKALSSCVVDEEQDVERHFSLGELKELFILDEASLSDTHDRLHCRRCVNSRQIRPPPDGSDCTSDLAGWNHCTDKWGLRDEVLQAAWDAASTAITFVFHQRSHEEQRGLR
# An asterisk follows results filed as active; nt = no result shown; ! = not confirmed by another sample.
SMILES,RAD52 inh,PAX8 reporter,FN deposition inh,RAD54 inh
C[C@@H]1CCCCO[C@@H](CN(C)C(=O)Nc2cccc3ccccc23)[C@H](C)CN([C@H](C)CO)C(=O)c2cc(NC(=O)CCC(F)(F)F)ccc2O1,nt,67.0*,3.9,1.1
CN(C)S(=O)(=O)c1ccc(Nc2nc(C3CC3)nc3c2nnn3Cc2ccccc2Cl)cc1,nt,66.9*,9.7,nt
COc1ccc(-c2csc(NC(C)=O)n2)cc1OC,nt,-19.2,5.7,6.7
O=C(CN(Cc1ccco1)C(=O)c1ccc(Cl)cc1)Nc1ccc(Cl)c(Cl)c1,nt,19.9,2.9,-5.6
C=C1C(=O)[C@]23C[C@H]1CCC2[C@]1(C)C(=O)CC[C@@](C)(C(=O)O)C1C[C@@H]3O (some centres undefined),-2.6,65.4*,nt,0.7
Cc1cc(OCC(=O)NC(C)C)cc(C)c1Br,-9.7,65.1*,-2.4,nt
C=CCC[C@@H](Cc1ccc(F)cc1)C(=O)OC[C@@H](Cc1c[nH]c2ccccc12)NC(=O)[C@@H](CC=C)CC(=O)N[C@@H](CO)Cc1ccccc1,-15.2,24.1,-7.3,-0.4
Cc1ccc(CS(=O)Cc2ccc(C(=O)NC3CCCC(C)C3C)o2)cc1 (centres undefined),-16.7,1.7,30.4*,-9.7
O=S(=O)(c1ccc(N=C2NN=C(c3cc(F)ccc3F)CS2)cc1)N1CCOCC1,-25.0,89.8*,-9.2,nt
CCOC(=O)C1CC2=C(CCCC2=O)NC1=O (centres undefined),-11.8,-14.3,-1.8,-2.0
COc1ccc(Cc2c(-c3ccccc3)nc3ccc(C)cn23)c(C)c1,-12.3,-116.1,5.5,nt
C[C@@H]1CCCCO[C@@H](CN(C)Cc2ccc(C(F)(F)F)cc2)[C@H](C)CN([C@H](C)CO)C(=O)c2cc(NC(=O)Nc3ccc4c(c3)OCO4)ccc2O1,2.7,71.4*,nt,-2.6
O=C(Oc1ccccc1N1CCOCC1)c1sccc1Br,-13.5,8.8,-4.3,nt
C[C@H](CO)N1C[C@H](C)[C@@H](CN(C)Cc2ccc(Cl)c(Cl)c2)OCCCC[C@H](C)Oc2ccc(NC(=O)Nc3ccc(C(F)(F)F)cc3)cc2C1=O,2.3,84.0*,nt,-3.9
CC1C/C(=N\NC(=O)c2ccc([N+](=O)[O-])cc2)CC(C)(C)C1 (centres undefined),-3.6,14.9,-3.3,-1.9
COc1ccc(Cc2nc3c4c(ncn3n2)Oc2c(ccc3ccccc23)C4c2ccc(OC)c(OC)c2)cc1 (centres undefined),-6.0,7.9,-6.1,nt
Cc1ccc(S(=O)(=O)Nc2ccc3c(c2)C(=O)N([C@H](C)CO)C[C@@H](C)[C@@H](CN(C)S(=O)(=O)c2ccc(C)cc2)OCCCC[C@H](C)O3)cc1,0.4,-26.9,-2.6,5.3
COc1ccc(CC(=O)OCC(=O)N2CCN(S(=O)(=O)c3ccc(C)cc3C)CC2)cc1OC,-11.0,16.1,-2.8,-3.5
NC(Cc1ccccc1)c1csc(NC(=O)Nc2ccccc2Oc2ccccc2)n1 (centres undefined),-30.3,-9.1,6.6,-5.2
O=C(NCc1nc2ccccc2[nH]1)C1=C[C@@H](c2ccc(Br)cc2)C[C@@H](OCc2ccc(CO)cc2)O1,-55.5,84.6*!,-6.7,-0.3
O=[N+]([O-])c1cccc(/C=N/n2cnnc2)c1O,nt,nt,nt,-16.4
O=C(NC(=O)c1ccccc1)Nc1ccccn1,-3.0,85.0*,nt,-1.4
C[C@@H]1CCCCO[C@@H](CN(C)Cc2ccc(Cl)c(Cl)c2)[C@H](C)CN([C@@H](C)CO)C(=O)c2cc(NC(=O)Nc3ccc(F)cc3)ccc2O1,2.6,67.3*,nt,-3.3
C[C@@H]1CN([C@@H](C)CO)C(=O)Cc2cc(NC(=O)NC3CCCCC3)ccc2O[C@@H]1CN(C)Cc1ccc(-c2ccccc2)cc1,7.1,101.8*,nt,-5.6
C[C@H]1CN([C@@H](C)CO)S(=O)(=O)c2ccc(/C=C/c3ccccc3)cc2O[C@@H]1CN(C)C(=O)Nc1cc(F)ccc1F,nt,-17.7,5.6,nt
N=C(N)c1ccc(OCCCCCOc2ccc(C(=N)N)cc2)cc1,16.0,83.4*,-6.6,6.2
CN(C)c1nc(N)nc(CSc2nnnn2-c2ccc(C(=O)O)cc2)n1,nt,nt,-5.0,6.5
C[C@H]([C@@H](N)C(=O)N[C@@H](C(=O)O)[C@@H]1O[C@H](n2ccc(=O)[nH]c2=O)[C@@H](O)[C@H]1O)[C@@H](O)c1ccc(O)cn1,-37.2,-5.3,-5.0,-9.8
O=C(CCS(=O)(=O)c1ccc(F)cc1)Nc1nc(-c2ccccn2)cs1,-26.0,84.5*,-10.0,1.0
CCN1CCN(Cc2ccc(NC(=O)c3ccc(C)c(NC(=O)c4ccno4)c3)cc2C(F)(F)F)CC1,8.1,-15.7,3.9,-9.5

# From PubChem BioAssay
